Compounds with a hit are over-represented: about 3.1% of the library has one in this group of screens.
T cruzi inh = blocks replication of Trypanosoma cruzi. T. cruzi beta-gal in NIH3T3, luminescence, 90 h. inhibition, % (test concentration not listed). 300,000 compounds, 1.4% hits. AID 1885;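 active = mean inhibition across valid replicates above about 55%, limit read from the data; inconclusive = mean below that limit but half or more replicates reach it; inactive = mean below it, under half of replicates reach it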;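 also: signal also drops with host cell toxicity which is not excluded here; 0% = plate median of DMSO wells and 100% = zero luminescence signal; higher percent means less beta-gal luminescence so fewer parasites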
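compound dosing = single 50 nL compound addition per well in DMSO | material = NIH/3T3 host cells with β-galactosidase reporter T. cruzi | input = 5,000 host fibroblasts per well | timing = ≥90 h infection period, 3 h prior cell attachment | read-out basis = percent inhibition of parasite-derived β-gal signal | detection = GalScreen β-gal luminescence, detergent lysis, 60 min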
PolyA inhibitor = yeast polyadenylation inhibition | S. cerevisiae SKY197-pL101 polyadenylation reporter, beta-gal luminescence; efflux-impaired pdr1/pdr3 knockout yeast; score 100 = 6 SD above DMSO | activity score, % at 12 µM | 300,000 compounds, 0.02% hits | AID 1875;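 active = lowest replicate activity score at least 50, where 100 means six control SD above control mean; inconclusive = lowest score under 50 but half or more replicates reach 50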;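 also: yeast exposed to compound for 9 h at 30 °C; higher score means more reporter readthrough which indicates perturbed polyadenylation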
Calb FLC = C. albicans growth modulation with fluconazole | C. albicans CaCi-2 + fluconazole, Alamar Blue growth, 48 h | growth inhibition, % (test concentration not listed) | 300,000 compounds, 0.57% hits;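 active = growth inhibition above about 58% in most replicates, limit read from the data, passing the limit was not always enough; inconclusive = exactly half the replicates above a set limit; inactive = most replicates below a set limit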;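 also: all wells also contain fluconazole at 8 µg/ml as a sub-toxic cotreatment; 0% = median of DMSO wells and 100% = median of geldanamycin control wells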
HIF act = HIF pathway transcriptional activation; U2OS HRE-luciferase reporter, luminescence; normalized: DMSO 0%, desferrioxamine 100%; activation, % at 7.5 µM (by protocol); 300,000 compounds, 0.32% hits; AID 1910;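 active = mean activation of at least 10% of the iron chelator positive control signal, with at least half of replicates also reaching 10%; inconclusive = mean and replicate majority disagree about reaching 10%; inactive = mean and most replicates under 10%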
CSC inhib = blocks cancer stem cells; AID 2717; 300,000 compounds, 1.1% hits; cancer stem cell-like cells viability, luminescence; inhibition, % at 7.5 µM; in the data active = inhibition above about 75%; inconclusive = no clear call, values can overlap the other calls; tested in HMLE shEcad cells
Beta apoptosis = beta cell apoptosis inhibition; 300,000 compounds, 0.8% hits; protection from apoptosis, % (no concentration beside the values); INS-1E cytokine-induced death, ATP luminescence, 48 h; percent of positive-control rescue, neutral wells zero;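 active = Every replicate reaches about 75%, or at least half do and their mean reaches it too, limit read from the data; inconclusive = At least half of replicates reach the limit but their mean does not; inactive = Under half of replicates reach the limit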;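 also: 0% = cytokine-treated negative control wells and 100% = positive control rescue; higher means more ATP so stronger rescue from cytokine killing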
An asterisk follows results filed as active; u = inconclusive; x = no result shown.

SMILES	T cruzi inh	PolyA inhibitor	Calb FLC	HIF act	CSC inhib	Beta apoptosis
CCOc1ccc(OCC)c(-c2c(=O)n(OCc3ccccc3Br)c3ccccc3[n+]2[O-])c1	41.6	-4.3	0.6	-0.6	-6.4	14.4
COc1cccc(CNC(=O)CSc2nnc3c(n2)[nH]c2ccc(C)cc23)c1	9.9	7.0	23.0	-0.5	3.9	-0.5
Cc1cc(-c2ccccc2)n2ncnc2n1	-3.2	-2.4	2.3	-0.7	-14.4	-6.3
COc1cc(OC)cc(-c2c(-c3cccs3)c3cc(Br)ccc3n2C)c1	x	x	x	x	45.8	6.2
Clc1ccc(CSc2ccc(-c3ccccn3)nn2)cc1	67.8*	0.6	-20.9	23.9*	127.3*	84.1*
Cc1nc(C(=O)N/N=C/c2[nH]ncc2Br)cs1	-5.8	11.3	-4.9	0.4	0.0	-4.0
COc1cccc(/C=C2/SC(=S)N(CC(=O)NNC(=O)c3ccccc3O)C2=O)c1	-7.7	3.8	-24.3	0.1	x	-1.2
CCN(CC)c1ccc(/C=N/NC(=O)CNC(=O)C2COc3ccccc3O2)c(O)c1 (stereo unspecified)	62.7*	-1.7	89.5*	19.3*	3.9	98.6*
Cc1ccc(S(=O)(=O)Nc2ccc3c(c2)CC(=O)N([C@H](C)CO)C[C@@H](C)[C@H](CN(C)Cc2ccc(-c4ccccc4)cc2)O3)cc1	x	x	x	x	108.5*	-9.5
CCOC(=O)Nc1ccc(C(=O)/C=C/c2ccccc2)cc1	-0.6	-21.9	1.3	0.4	21.7	16.4
Cc1ccc(S(=O)(=O)Nc2ccc3c(c2)C(=O)N([C@H](C)CO)C[C@H](C)[C@@H](CN(C)Cc2ccccc2)O3)cc1	x	x	x	x	-10.7	-5.0
COc1cccc(-c2sc3ccc(OC)cc3c2-c2ccc(OCCN(C)C)cc2)c1	x	x	x	x	103.8*	3.2
O=[N+]([O-])c1cccc(NC(=S)Nc2nc(-c3ccc(Cl)cc3Cl)cs2)c1	29.5	-16.7	-2.2	-0.3	93.0*	46.1
O=C1C(Cl)=C(NCc2cccnc2)C(=O)c2ccccc21	24.9	-12.9	-5.7	-11.2	24.0	83.6*
Cn1cc(CNCc2ccc(OC(F)(F)F)cc2)c(-c2ccc3c(c2)OCCO3)n1	-6.3	-8.8	-44.5	0.6	30.4	141.5*
Cn1c2ccccc2c2c(C(=O)N3CCN(c4ccccc4)CC3)cn(C3CCCC3)c(=O)c21	0.6	-0.8	30.6	-38.7	55.6	7.4
c1csc(-c2csc3ncnc(NCCCN4CCOCC4)c23)c1	-40.8	1.8	-4.0	-0.2	0.2	76.2*
c1ccc(C[n+]2cccc3c4ccccc4ccc32)cc1	u	3.3	-6.5	0.8	x	27.4
COc1ccc(N2CCN(c3ncnc4scc(-c5ccc(F)cc5)c34)CC2)cc1	23.1	-8.5	13.9	0.0	58.7	14.3
C[C@@H]1CN([C@@H](C)CO)C(=O)Cc2cc(NS(=O)(=O)c3ccccc3)ccc2O[C@H]1CN(C)Cc1ccncc1	x	x	x	x	-17.0	-2.3
COc1ccc(Br)cc1/C=N/NC(=O)c1ccco1	-10.9	-16.0	38.1	0.3	-16.7	x
CC(=O)c1ccc(-c2ccc([C@H]3[C@H]4C=CC[C@@H](C)[C@@H]4C(=O)N3Cc3ccccc3)c(F)c2)cc1	45.7	7.8	-6.1	-0.7	75.3*	9.5
O=S(=O)(c1ccc(F)cc1)N1CCC(n2cnc3ccccc32)CC1	4.5	2.3	2.8	0.0	-2.2	-1.1
CN(C)C=NC(=O)c1cn(-c2ccc(F)cc2)c(=O)c2ccccc12	3.4	x	4.2	57.9*	-1.3	-3.7
Cc1ccc(C2=NOC(=O)/C2=C\c2ccccc2)cc1	-18.5	1.6	4.0	31.2*	-17.7	x
COc1ccc(/C=N/NC(=O)CCN2CCN(c3ccccc3)CC2)c(OC)c1OC	-7.7	1.8	-9.9	-0.4	8.8	0.0
O=C1CN(c2ccccc2)C(=O)N1	2.1	7.4	4.2	47.8*	-12.8	-3.6
CCOC(=O)N1CCN(C(=O)CC(C(=O)N2CCc3ccccc32)n2ccnc2)CC1 (stereo unspecified)	63.4*	3.0	1.3	-0.4	x	x
N=C(N)c1ccc(Cl)cc1	-11.1	-7.8	-11.3	-0.1	-5.7	-4.1
CCN1C(=O)[C@H]2[C@@H](c3ccc(-c4ccc(C(C)=O)cc4)cc3)N3CCC[C@@]3(C(=O)OC)[C@H]2C1=O	5.4	-3.1	0.1	0.8	6.0	-8.2
